In ChEMBL document CHEMBL4825737, “Design, synthesis, and biological evaluation of novel 6-(pyridin-3-yl) quinazolin-4(3H)-one derivatives as potential anticancer agents via PI3K inhibition” (Bioorg Med Chem, 2021):
Each block holds one compound with its values, some of them ahead of it. Activity calls are given as the source filed them. No cut-off for these calls is given here.

Key:
[1] = test system: HEL; test: Antiproliferative activity against human HEL cells assessed as reduction in cell viability measured after 72 hrs by flow cytometry analysis; assay type: functional, cell-based
How it was run: (§1)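 Cells in RPMI 1640 with 10% FBS and penicillin/streptomycin/amphotericin B, seeded at 2.5–3 × 10⁴ per well. Grown adherent in fresh medium for 24 h, then exposed to a range of compound concentrations for 72 h. Living cell numbers counted by flow cytometry; IC50 calculated. Mean ± SD from three experiments.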

[2] = Antiproliferative activity against human LM3 cells assessed as reduction in cell viability measured after 72 hrs by flow cytometry analysis; assay type: functional, cell-based; conditions: GILM3, 72 h; how it was run: as §1
[3] = test system: SH-SY5Y; test: Antiproliferative activity against human SH-SY5Y assessed as reduction in cell viability measured after 72 hrs by flow cytometry analysis; assay type: functional, cell-based; how it was run: as §1
[4] = test system: HCC827; test: Antiproliferative activity against human HCC827 cells assessed as reduction in cell viability measured after 72 hrs by flow cytometry analysis; assay type: functional, cell-based; conditions: HCC827, 72 h; how it was run: as §1
[5] = test system: HCC827; test: Induction of apoptosis in human HCC827 cells assessed as late apoptotic cells at 1 uM incubated for 48 hrs by annexin V-FITC and propidium iodide staining based flow cytometry analysis (reference value: 0.56%); assay type: functional
[6] = test system: HCC827; test: Induction of apoptosis in human HCC827 cells assessed as early apoptotic cells at 4 uM incubated for 48 hrs by annexin V-FITC and propidium iodide staining based flow cytometry analysis (reference value: 2.69%); assay type: functional
[7] = test system: HCC827; test: Induction of apoptosis in human HCC827 cells assessed as necrotic cells at 1 uM incubated for 48 hrs by annexin V-FITC and propidium iodide staining based flow cytometry analysis (reference value: 2.57%); assay type: functional
[8] = test system: HCC827; test: Induction of apoptosis in human HCC827 cells assessed as early apoptotic cells at 1 uM incubated for 48 hrs by annexin V-FITC and propidium iodide staining based flow cytometry analysis (reference value: 2.69%); assay type: functional
[9] = test system: HCC827; test: Induction of apoptosis in human HCC827 cells assessed as necrotic cells at 4 uM incubated for 48 hrs by annexin V-FITC and propidium iodide staining based flow cytometry analysis (reference value: 2.57%); assay type: functional
[10] = test system: HCC827; test: Induction of apoptosis in human HCC827 cells assessed as reduction in c-Myc expression at 1 to 4 uM incubated for 24 hrs by Western blot analysis; assay type: functional, cell-based; conditions: dose 1-4 µM
How it was run: (§2)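 HCC827 cells treated with a range of compound concentrations for 24 h. Western blot for G2/M-associated proteins with GAPDH as loading control. Bands quantified by densitometry; mean ± SD, n = 3, compared with control.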

[11] = test system: HCC827; test: Induction of apoptosis in human HCC827 cells assessed as upregulation of Bax by Western blot analysis; assay type: functional, cell-based
How it was run: (§3)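 HCC827 cells treated with a range of compound concentrations. Western blot for mitochondrial apoptosis proteins with GAPDH as loading control. Bands quantified by densitometry; mean ± SD, n = 3, compared with vehicle control.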

[12] = test system: HCC827; test: Induction of apoptosis in human HCC827 cells assessed as reduction in Cyclin-B1 expression at 1 to 4 uM incubated for 24 hrs by Western blot analysis; assay type: functional, cell-based; conditions: dose 1-4 µM; how it was run: as §2
[13] = test system: HCC827; test: Induction of apoptosis in human HCC827 cells assessed as viable cells at 2 uM incubated for 48 hrs by annexin V-FITC and propidium iodide staining based flow cytometry analysis (reference value: 94.16%); assay type: functional; conditions: read-out: Activity
[14] = test system: HCC827; test: Induction of cell cycle arrest in human HCC827 cells assessed as accumulation at G2 phase incubated for 24 hrs by […]PI assay; assay type: functional, cell-based; conditions: dose 1-4 µM
How it was run: (§4)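 HCC827 cells held 12 h in medium without FBS, then treated for 24 h. Fixed overnight in 70% ethanol and stained with propidium iodide plus RNase for 30 min in the dark at room temperature. Cell cycle distribution read by flow cytometry.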

[15] = test system: HCC827; test: Induction of cell cycle arrest in human HCC827 cells assessed as decrease in G1 phase incubated for 24 hrs by […]PI assay; assay type: functional, cell-based; conditions: dose 1-4 µM; how it was run: as §4
[16] = test system: HCC827; test: Induction of apoptosis in human HCC827 cells assessed as reduction in CHK1 expression at 1 to 4 uM incubated for 24 hrs by Western blot analysis; assay type: functional, cell-based; conditions: dose 1-4 µM; how it was run: as §2
[17] = test system: HCC827; test: Induction of apoptosis in human HCC827 cells assessed as upregulation of cleaved-caspase 9 by Western blot analysis; assay type: functional, cell-based; how it was run: as §3
[18] = test system: L02; test: Antiproliferative activity against human HL7702 cells assessed as reduction in cell viability measured after 72 hrs by flow cytometry analysis; assay type: functional, cell-based; conditions: L02, 72 h; how it was run: as §1
[19] = test system: HCC827; test: Induction of apoptosis in human HCC827 cells assessed as necrotic cells at 2 uM incubated for 48 hrs by annexin V-FITC and propidium iodide staining based flow cytometry analysis (reference value: 2.57%); assay type: functional
[20] = test system: HCC827; test: Inhibition of PI3K signalling in human HCC827 cells assessed as decrease in phosphorylation of Akt at Ser473 at 1 to 4 uM incubated for 24 hrs by Western blot analysis; assay type: cell-based; conditions: dose 1-4 µM
How it was run: (§5)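 HCC827 cells treated with different compound concentrations for 24 h. Phospho-protein levels measured by Western blot. Mean ± SD from three parallel experiments, compared with DMSO control.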

[21] = test system: HCC827; test: Induction of apoptosis in human HCC827 cells assessed as late apoptotic cells at 4 uM incubated for 48 hrs by annexin V-FITC and propidium iodide staining based flow cytometry analysis (reference value: 0.56%); assay type: functional
[22] = Inhibition of PI3K in human HCC827 cells assessed as decrease in phosphorylation incubated for 24 hrs by cell PI3 kinase activity photometric assay; assay type: cell-based; conditions: HCC827, 24 h
How it was run: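 Human NSCLC HCC827 cells grown in RPMI 1640 with 10% FBS and antibiotics-antimycotics, exposed to a range of concentrations for 24 h. Cells washed with Reagent A, lysed with Reagent B, protein measured by Bradford, then 100 μg lysate protein per group used in a cell PI3K assay kit for kinase activity. IC50 given as mean ± SD of three separate experiments.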

[23] = test system: HCC827; test: Inhibition of PI3K signalling in human HCC827 cells assessed as decrease in phosphorylation of GSKbeta at Ser9 at 1 to 4 uM incubated for 24 hrs by Western blot analysis; assay type: cell-based; conditions: dose 1-4 µM; how it was run: as §5
[24] = test system: HCC827; test: Induction of apoptosis in human HCC827 cells assessed as upregulation of cleaved-PRAP by Western blot analysis; assay type: functional, cell-based; how it was run: as §3
[25] = test system: HCC827; test: Induction of apoptosis in human HCC827 cells assessed as downregulation of Bcl-2 by Western blot analysis; assay type: functional, cell-based; how it was run: as §3
[26] = test system: HCC827; test: Induction of apoptosis in human HCC827 cells assessed as viable cells at 4 uM incubated for 48 hrs by annexin V-FITC and propidium iodide staining based flow cytometry analysis (reference value: 94.16%); assay type: functional; conditions: read-out: Activity
[27] = test system: HCC827; test: Inhibition of PI3K signalling in human HCC827 cells assessed as decrease in phosphorylation of mTOR at Ser2448 at 1 to 4 uM incubated for 24 hrs by Western blot analysis; assay type: cell-based; conditions: dose 1-4 µM; how it was run: as §5
[28] = test system: HCC827; test: Induction of apoptosis in human HCC827 cells assessed as early apoptotic cells at 2 uM incubated for 48 hrs by annexin V-FITC and propidium iodide staining based flow cytometry analysis (reference value: 2.69%); assay type: functional
[29] = test system: HCC827; test: Induction of apoptosis in human HCC827 cells assessed as viable cells at 1 uM incubated for 48 hrs by annexin V-FITC and propidium iodide staining based flow cytometry analysis (reference value: 94.16%); assay type: functional; conditions: read-out: Activity
[30] = test system: HCC827; test: Induction of apoptosis in human HCC827 cells assessed as late apoptotic cells at 2 uM incubated for 48 hrs by annexin V-FITC and propidium iodide staining based flow cytometry analysis (reference value: 0.56%); assay type: functional
[31] = test system: HCC827; test: Induction of apoptosis in human HCC827 cells assessed as reduction in p-CHK1 expression at 1 to 4 uM incubated for 24 hrs by Western blot analysis; assay type: functional, cell-based; conditions: dose 1-4 µM; how it was run: as §2

SMILES: CCCCC(=O)Nc1ccc(-c2ccc3ncn(CCN4CCOCC4)c(=O)c3c2)cn1
IC50 [1]: > 40 µM
IC50 [2]: > 40 µM
IC50 [3]: > 40 µM
IC50 [4]: 29 µM

SMILES: CCC(=O)Nc1ccc(-c2ccc3ncn(Cc4ccccc4)c(=O)c3c2)cn1
IC50 [1]: > 40 µM
IC50 [2]: > 40 µM
IC50 [3]: > 40 µM
IC50 [4]: > 40 µM

SMILES: Cc1ccc(Cn2cnc3ccc(-c4ccc(N(C(=O)c5ccccc5)C(=O)c5ccccc5)nc4)cc3c2=O)cc1
IC50 [1]: > 40 µM
IC50 [2]: > 40 µM
IC50 [3]: > 40 µM
IC50 [4]: 29.2 µM

SMILES: COC[C@H]1OC(=O)c2coc3c2[C@@]1(C)C1=C(C3=O)[C@@H]2CCC(=O)[C@@]2(C)C[C@H]1OC(C)=O [WORTMANNIN]
IC50 [22]: 0.018 µM

SMILES: CC(C)(C)C(=O)Nc1ccc(-c2ccc3ncn(Cc4ccccc4)c(=O)c3c2)cn1
IC50 [1]: > 40 µM
IC50 [2]: > 40 µM
IC50 [3]: > 40 µM
IC50 [4]: > 40 µM

Second part, led by results:

IC50 [3]: 0.79 µM
IC50 [4]: 0.53 µM
SMILES: Cn1c(=O)n(-c2ccc(C(C)(C)C#N)cc2)c2c3cc(-c4cnc5ccccc5c4)ccc3ncc21 [DACTOLISIB]
IC50 [1]: 0.29 µM
IC50 [2]: 1.31 µM

IC50 [22]: 0.072 µM
IC50 [3]: 2.13 µM
IC50 [4]: 1.12 µM
SMILES: O=C(c1ccccc1)N(C(=O)c1ccccc1)c1ccc(-c2ccc3ncn(Cc4ccccc4)c(=O)c3c2)cn1
Activity [5]: 13.57%
Activity [6]: 27.87%
Activity [7]: 6.47%
Activity [8]: 11.77%
Activity [9]: 6.05%
Activity [10]: Active
Activity [11]: Dose-Dependent Effect
Activity [12]: Active
IC50 [1]: 2.01 µM
viability at 2 µM [13]: 58.5%
Activity [14]: Dose-Dependent Effect
Activity [15]: Dose-Dependent Effect
Activity [16]: Active
Activity [17]: Dose-Dependent Effect
IC50 [18]: 8.66 µM
IC50 [2]: 2.65 µM
Activity [19]: 6.66%
inhibition [20]: Active
Activity [21]: 11.28%
inhibition [23]: Active
Activity [24]: Dose-Dependent Effect
Activity [25]: Active
viability at 4 µM [26]: 54.8%
inhibition [27]: Active
Activity [28]: 19.16%
viability at 1 µM [29]: 68.2%
Activity [30]: 15.63%
Activity [31]: Active

IC50 [3]: 35.4 µM
IC50 [4]: 32.2 µM
SMILES: CCCCC(=O)Nc1ccc(-c2ccc3ncn(Cc4ccc(C)cc4)c(=O)c3c2)cn1
IC50 [1]: 18.8 µM
IC50 [2]: > 40 µM
